In brackets after ≈: the same amount, converted by molar mass.
Key:
Leishmania donovani [1] = assay: Antileishmanial activity against Leishmania donovani amastigotes infected in human THP1 cells incubated for 96 hrs; format: functional, organism-based; settings: THP-1, 96 h
Summary of the method: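 THP-1 cells were infected with L. donovani amastigotes and exposed to compound for 96 h rather than the earlier 72 h. Values are from at least three or four independent replicates.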

[2] = Toxicity in human THP1 cells assessed as reduction in cell viability; format: cell-based; settings: THP-1 cells
[3] = Intrinsic clearance in mouse liver microsomes; format: ADME, Microsome
[4] = Kinetic aqueous solubility of the compound; format: physicochemical; settings: buffer; for solubility kinetic: read-out: Kinetic_solubility
[5] = Distribution coefficient, logD of the compound at pH 7.4 by chromatography; format: physicochemical; settings: octanol/water
[6] = Drug metabolism in Balb/C mouse assessed as glucuronide adduct formation at 50 mg/kg, ip BID by UPLC Q-TOF analysis; format: ADME, organism-based; settings: in vivo
Summary of the method: (§1)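 Balb/C mice received 50 mg/kg ip. Blood/water (1:2) was sampled at set time points, mixed with acetonitrile and centrifuged 5 min at 7000 rpm. Metabolites and parent compound were then analysed. Data are from two runs.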

[7] = Drug metabolism in Balb/C mouse assessed as hydroxylation formation at 50 mg/kg, ip BID by UPLC Q-TOF analysis; format: ADME, organism-based; settings: in vivo; summary of the method: as §1
[8] = Stability in Balb/C mouse assessed as parent compound level at 50 mg/kg, ip BID after 8 hrs by UPLC Q-TOF analysis; format: ADME, organism-based; settings: in vivo; summary of the method: as §1
[9] = Selectivity index, ratio of EC50 for toxicity in human THP1 cells assessed as reduction in cell viability to EC50 for antileishmanial activity against Leishmania donovani amastigotes infected in human THP1 cells incubated for 96 hrs; format: cell-based; settings: THP-1 cells, read-out: Ratio EC50
Leishmania donovani [10] = assay: Antileishmanial activity against Leishmania donovani infected in mouse assessed as reduction in parasite levels at 30 mg/kg, po qd; set-up: scale not given: the % may be the effect or the level left

Row | Compound | EC50 (Leishmania donovani [1]) [µM] | EC50 [2] [µM] | CLH [3] [mL/min/g] | Kinetic_solubility [4] [µM] | logD [5] | solubility kinetic [4] [µM] | chromatographic logD [5] | Drug metabolism [6] | Drug metabolism [7] | Stability [8] | selectivity ratio at 96 h [9] | Activity (Leishmania donovani [10]) [%]
1 | O=C(NCc1ccc(Cl)cc1)c1ccc2cccnc2c1O | 15.8 | 6.31 | 19 | 219 | 4.8 | – | – | – | – | – | – | –
2 | O=C(NCc1ccc(Cl)cc1)c1ncc2cccnc2c1O | – | > 50.1 | 10 | > 250 | – | – | – | – | – | – | – | –
3 | Cc1n[nH]c(-c2nc(N3CCCCS3(=O)=O)c3cccnc3c2O)n1 | > 50.1 | > 50.1 | 0.6 | – | – | 250 (≈ 90.1 µg/mL) | 1.5 | – | – | – | – | –
4 | COc1ccc(CNC(=O)c2nn(C)c3cccnc3c2=O)cc1 | > 50.1 | > 50.1 | 0.7 | > 250 | 1.9 | – | – | – | – | – | – | –
5 | Cc1n[nH]c(-c2cc3ncccc3c(-c3ccccc3)n2)n1 | > 50.1 | > 50.1 | – | > 250 | – | – | – | – | – | – | – | –
6 | O=C(NCc1ccc(Cl)cc1)c1ncc2ccccc2c1O | > 50.1 | > 50.1 | 28 | 39 | 7.6 | – | – | – | – | – | – | –
7 | CNC(=O)c1nc(-c2ccccc2OC)c2cccnc2c1O | 10 | 39.8 | 0.9 | 219 | 4.2 | – | – | Metabolite_Notdetected | Metabolite_Detected | Stable | – | –
8 | Cc1n[nH]c(-c2nc(-c3ccccc3C(F)(F)F)c3cccnc3c2O)n1 | 0.1 | > 50.1 | 1.4 | – | – | > 250 | 4.3 | – | – | – | – | –
9 | C[C@@H](NC(=O)c1cn(C)c2cccnc2c1=O)c1ccc(F)cc1 | > 50.1 | > 50.1 | 0.7 | – | – | > 250 | – | – | – | – | – | –
10 | COc1ccccc1-c1nc(C(=O)NCC2CC2)c(O)c2ncccc12 | 2 | > 50.1 | 8 | – | – | > 250 | – | – | – | – | – | –
11 | COc1ccccc1-c1nc(C(=O)N[C@H](C)c2ccc(F)cc2)c(O)c(=O)n1C | > 50.1 | > 50.1 | < 0.5 | 173 | 5.5 | – | – | – | – | – | – | –
12 | O=C1CCCN1Cc1n[nH]c(-c2ncc3cccnc3c2O)n1 | > 50.1 | > 50.1 | < 0.5 | > 250 | – | – | – | – | – | – | – | –
13 | O=C(NCc1ccc(Cl)cc1)c1nc(N2CCOCC2)c2cccnc2c1O | > 50.1 | > 50.1 | 24 | – | – | 219 (≈ 87.3 µg/mL) | – | – | – | – | – | –
14 | O=C(NCC1CC1)c1ncc2cccnc2c1O | 1.26 | > 50.1 | 13 | – | – | – | 3.3 | – | – | – | – | –
15 | COc1ccccc1-c1nc(-c2nnc(C)o2)c(O)c2ncccc12 | > 50.1 | > 50.1 | < 0.5 | > 250 | 3.8 | – | – | – | – | – | – | –
16 | Cc1n[nH]c(-c2nc(N(C)C)c3cccnc3c2O)n1 | 15.8 | > 50.1 | 14 | – | – | > 250 | -0.6 | – | – | – | – | –
17 | COc1ccccc1-c1nc(-c2nc(C)n[nH]2)c(OC)c2ncccc12 | 2.51 | > 50.1 | 2 | > 250 | 5.7 | – | – | – | – | – | – | –
18 | COc1ccc(CNC(=O)c2ncc3cccnc3c2O)cc1 | 0.501 | > 50.1 | 2.6 | > 250 | 4.2 | – | – | – | – | – | – | –
19 | Oc1c(-c2nc(CN3CCOCC3)n[nH]2)ncc2cccnc12 | – | > 50.1 | 0.8 | 219 | 0.5 | – | – | – | – | – | – | –
20 | Oc1c(-c2nc(C(O)c3ccccc3)n[nH]2)ncc2cccnc12 (configuration not stated) | 5.01 | > 50.1 | 1.9 | > 250 | – | – | – | – | – | – | – | –
21 | Cc1n[nH]c(-c2ncc3cccnc3c2O)n1 | > 50.1 | > 50.1 | 3.3 | > 250 | 0.73 | – | – | – | – | – | – | –
22 | Oc1c(-c2nnc(Cc3ccc(F)cc3)[nH]2)ncc2cccnc12 | 2.51 | 39.8 | – | – | – | – | – | – | – | – | – | –
23 | Oc1c(-c2nnc(Cc3ccc(Cl)cc3)[nH]2)ncc2cccnc12 | – | 31.6 | 18 | 219 | 4.1 | – | – | – | – | – | 100 | –
24 | C[C@@H]1[C@H](O)[C@@H](C)/C=C/C=C/C=C/C=C/C=C/C=C/C=C/[C@H](O[C@@H]2O[C@H](C)[C@@H](O)[C@H](N)[C@@H]2O)C[C@@H]2O[C@](O)(C[C@@H](O)C[C@@H](O)[C@H](O)CC[C@@H](O)C[C@@H](O)CC(=O)O[C@H]1C)C[C@H](O)[C@H]2C(=O)O [AMPHOTERICIN B] | 0.2 | > 1 | – | – | – | – | – | – | – | – | – | –
25 | CCCCCCCCCCCCCCCCOP(=O)([O-])OCC[N+](C)(C)C [MILTEFOSINE] | 3.98 | > 50.1 | – | – | – | – | – | – | – | – | – | >99
26 | Cc1nnc(C(=O)NC(C)(C)c2nc(C(=O)NCc3ccc(F)cc3)c(O)c(=O)n2C)o1 [RALTEGRAVIR] | > 50.1 | > 50.1 | – | > 250 | – | – | – | – | – | – | – | –

Source: ChEMBL document CHEMBL4619783, “Identification and Optimization of a Series of 8-Hydroxy Naphthyridines with Potent In Vitro Antileishmanial Activity: Initial SAR and Assessment of In Vivo Activity” (J Med Chem, 2020)
